Results collected from several papers.
Lines come from different studies, so protocols differ. In brackets after ≈: the same amount, converted by molar mass.
Organism: Staphylococcus epidermidis

SMILES	test	system	setting	measurement	value
C/C(=C\c1ccc(O)cc1)C(=O)Nc1ccc(C(=O)N[C@@H](CC(N)=O)C(=O)Nc2ccc(C(=O)Nc3ccc(C(=O)Nc4ccc(C(=O)O)cc4)c(O)c3OC(C)C)cc2)cc1	microbial growth	DSM28765	–	MIC	0.25 µg/mL
CC1(C)S[C@@H]2[C@H](NC(=O)[C@H](N)c3ccccc3)C(=O)N2[C@H]1C(=O)O	microbial growth, agar dilution	ATCC12228	26.93 µM	inhibition	100%
COc1cccc(OC)c1C(=O)N[C@@H]1C(=O)N2[C@@H]1SC(C)(C)[C@@H]2C(=O)O	microbial growth, broth dilution	12228	–	MIC	3.13 µM
CC(C)Oc1c(NC(=O)c2ccc(NC(=O)c3ccc(NC(=O)[C@H](CC(N)=O)NC(=O)c4ccc(NC(=O)c5ccc(C#N)cn5)cc4)cc3)c(OC(C)C)c2O)ccc(C(=O)O)c1O	microbial growth	DSM28765	–	MIC	≤ 0.03 µg/mL
O=C1NC(=S)S/C1=C\c1ccc(-c2ccc(N(c3ccccc3)c3ccccc3)cc2)c2ccccc12	microbial growth, broth dilution	ATCC12228	–	MIC	1000 µg/mL
CCOC(=O)c1c(N)csc1-c1cn(-c2ccccc2)nc1-c1ccc(C)cc1	microbial killing, broth dilution	–	–	MBC	0.125 µg/mL (≈ 0.31 µM)
O=C(O)c1cn(C2CC2)c2cc(N3CCNCC3)c(F)cc2c1=O	microbial growth, broth dilution	ATCC12228	–	MIC	0.49 µg/mL
N#CC(=Cc1cn(-c2ccccc2)nc1-c1ccccc1)C1=NC(=O)CS1	microbial killing, broth dilution	–	–	MBC	0.5 µg/mL (≈ 1.35 µM)
O=C(O)CN1C(=O)/C(=C/c2c3ccccc3c(-c3ccc(N(c4ccccc4)c4ccccc4)cc3)c3ccccc23)SC1=S	microbial killing, broth dilution	ATCC12228	–	MBC	> 1000 µg/mL
CC(C)Oc1c(NC(=O)c2ccc(NC(=O)[C@H](CC(N)=O)NC(=O)c3ccc(NC(=O)c4ccc(C#N)cn4)cc3)cc2)ccc(C(=O)Nc2ccc(C(=O)O)cc2)c1O	microbial growth	DSM28765	–	MIC	1 µg/mL
O=C(O)CN1C(=O)/C(=C/c2ccc(-c3ccc(N(c4ccccc4)c4ccccc4)cc3)c3ccccc23)SC1=S	microbial killing, broth dilution	ATCC12228	–	MBC	1000 µg/mL (≈ 1750 µM)
O=C(O)c1cn(C2CC2)c2cc(N3CCNCC3)c(F)cc2c1=O	microbial growth	DSM28765	–	MIC	0.25 µg/mL
O=[N+]([O-])c1ccc2c(N=Nc3ccc4ccccc4c3O)c(O)cc(S(=O)(=O)O)c2c1	microbial growth, broth dilution	–	24 h	MIC50	31 µM (≈ 13.6 µg/mL)
